Screens as filed in PubChem BioAssay.
Shown are actives, neighbours in structure and some others; about 3.9% of the full set was active somewhere.
ANO1 activ: TMEM16A chloride channel activators or potentiators, primary screen, cell-based, HTS; HEK293 TMEM16A/YFP-H148Q/I152L, iodide quench fluorescence; active compounds read low; B-score at 10 µM; actives 0.3% (n = 340,000); AID 623877, 2012;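 active means fluorescence-ratio B-score plate-corrected deviation score at least 3 library SD below zero, with starting fluorescence score within 5 deviations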;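 further: channel opened by trigger with iodide after compound preincubation; score built on the fluorescence ratio of max minus min over baseline; more negative score means more quench and so TMEM16A activation or potentiation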
ANO1 block: TMEM16A chloride channel inhibitors, primary screen, cell-based, HTS; Anoctamin-1 (Mus musculus), Q8BHY3; HEK293 TMEM16A/YFP iodide influx fluorescence, ionomycin; normalized B-score (activity score, 25-100; higher = stronger inhibition) at 10 µM; actives 1.2% (n = 310,000); AID 588511, 2011;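 active means ratio plate-corrected score three or more library SD toward inhibition, starting fluorescence score within five deviations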;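 further: score derived from kinetic fluorescence span divided by baseline fluorescence per well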
CRFBP-R2 agonist: agonists of CRF-BP/CRF-R2 complex, primary screen, cell-based, HEK293, calcium dye fluorescence, uHTS; CRF-binding protein / CRF receptor 2 complex (human); calcium dye fluorescence (FLIPR); percent of saturating CRF peptide response; activation, % at 13.2 µM; actives 0.46% (n = 350,000); AID 588473, 2011;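 active means activation of at least 50%, plus an integration ratio under a set limit after plate pattern correction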
TAAR1 antag: human TAAR1 antagonists, primary screen, Fluo-8 calcium fluorescence, CHO RD-HGA16 cells | inhibition, % at 3 µM | antagonist | actives 1.5% (n = 360,000) | Trace amine-associated receptor 1 (Homo sapiens), Q96RJ0 | AID 624466, 2012;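 active means inhibition above a per-plate cutoff, the mean inhibition of test compounds on that plate plus 3 SD, cut at about 49% in these data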
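System: CHO RD-HGA16 cells bearing hTAAR1. Reagent: EC80 β-phenethylamine stimulus. Schedule: seeding 17-24 h prior, 75-min 37 °C, 30-min RT dye loading. Signal: Fluo-8 intracellular calcium dye fluorescence, real-time kinetic reads. Read-out: % inhibition from peak post-agonist over basal fluorescence ratio. Benchmarks: vehicle wells and EC80 agonist wells. Replicates: n of 1.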
CRFR2-BP antag: antagonists of CRF-BP/CRF-R2 complex, primary screen, cell-based, HEK293, calcium dye fluorescence, uHTS; CRF-induced calcium fluorescence; inhibition, % at 11.8 µM; actives 0.59% (n = 350,000);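 active means inhibition of the ligand-induced calcium signal above about 50% at the single tested concentration, limit read from the data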
TAAR1 ag: human TAAR1 agonists, primary screen, Fluo-8 calcium fluorescence, CHO RD-HGA16 cells; vehicle wells 0%, saturating PEA agonist 100%; AID 624467, 2012; actives 0.99% (n = 360,000); Trace amine-associated receptor 1 (Homo sapiens), Q96RJ0; activation, % at 3 µM;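 active means activation above the mean activation of all test compounds in the run plus 3 SD, cut at about 38% in these data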
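Test system: RD-HGA16 (CHO) cells co-expressing Gα16 and hTAAR1 / Benchmarks: DMSO vehicle as 0%, PEA at EC100 as 100% / Repeats: no replicates (n 1) / Measure: % activation from peak over basal fluorescence ratio, DMSO-to-PEA scaled / Timing: 17-24 h plating, Fluo-8 75 min 37 °C, 30 min RT / Technique: kinetic Fluo-8 calcium fluorescence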
Of the large screens only hits and unclear results are named; the others gave an inactive call.

CC1CN=C(N(Cc2ccccc2)C(=O)Nc2ccccc2)S1 (stereo not given)	none
O=C(O)c1nn(CCSc2ccccc2F)c(=O)c2ccccc12	none
CS/C(=N\S(=O)(=O)c1cccs1)NC(=O)CSc1nc2ccccc2s1	ANO1 block 100
O=C1NC(=S)S/C1=C\c1coc2ccc(O)cc2c1=O	CRFR2-BP antag 96
Cc1ccc(-c2csc(NC(=O)c3cccc(S(=O)(=O)N4CCN(C)CC4)c3)n2)cc1	none
CC(C)(C)c1cc(C(=O)O)nn1-c1ccccc1	CRFR2-BP antag 67.8
O=C(C(=O)N1CCC(CNS(=O)(=O)c2cc(C(F)(F)F)cc(C(F)(F)F)c2)CC1)c1cc2ccccc2o1	none (no result: ANO1 activ, ANO1 block, CRFBP-R2 agonist, CRFR2-BP antag)
CCN(CC(=O)Nc1ccc(NC(C)=O)cc1)C(=O)c1ccccc1CCc1ccccc1	none
CC(C)Cc1ccc(C(C)/C=C2/CCC(CN3CCCCC3)C2=O)cc1 (stereo not given)	none (no result: ANO1 block)
Cc1ccc(O)c(CNc2cnc3ccccc3c2)c1	ANO1 block 25
CN(C)c1ccc(/C=C2\C(=N)N3N=C(CC(=O)N4CCCCC4)SC3=NC2=O)cc1	ANO1 activ -5.5, CRFBP-R2 agonist 55
COC(=O)[C@H](CO)N1C(=O)[C@@H]2[C@H](C1=O)C1C=C[C@H]2C1	none (no result: ANO1 activ, ANO1 block)
Cc1cccc(C(=O)Nc2scc(-c3ccc(Br)cc3)c2C(=O)O)c1	CRFR2-BP antag 50.4
CCOc1ccc(C(=O)Nc2cc(-c3nc4ccccc4[nH]3)ccc2Cl)cc1[N+](=O)[O-]	TAAR1 antag 53
O=Cc1cn(-c2ccccc2)nc1-c1ccc2c(c1)OCCO2	CRFR2-BP antag 61
COC(=O)C(Cc1ccc(O)cc1)NC(=O)C1CCN(S(=O)(=O)c2ccc(C)cc2)CC1 (stereo not given)	none
CCN(CC)C(=O)C1CCN(Cc2ccc(OCc3ccccc3)c(OC)c2)CC1	none
Cc1cc(C(=O)N/N=C\c2ccc(COc3ccc([N+](=O)[O-])cc3)o2)ccc1[N+](=O)[O-]	TAAR1 antag 54
O=C(Cn1cnc2ccccc2c1=O)NCCCN1CCCC1=O	none (no result: ANO1 block)
COc1ccc(CC(N)c2csc(NC(=O)Nc3ccccc3Oc3ccccc3)n2)cc1 (stereo not given)	none (no result: ANO1 activ, ANO1 block, CRFBP-R2 agonist, CRFR2-BP antag)
CC(=O)OCC(=O)C1(O)CCC2C3CCC4CC(O)CCC4(C)C3C(=O)CC21C (stereo not given)	none (no result: ANO1 activ, ANO1 block, CRFBP-R2 agonist, CRFR2-BP antag)
Cc1ccc(Cn2c(=N)n(CC(=O)c3ccccc3)c3ccccc32)cc1	ANO1 block 25
CC(=O)N1c2c(cc(Br)cc2S(=O)(=O)N2CCN(c3ccccc3F)CC2)CC1C (stereo not given)	ANO1 block 25
O=C(N/N=C/c1ccccc1Cl)C1CC1	CRFR2-BP antag 77
CC(C)NC(=S)NC(=O)/C=C/c1cccc2ccccc12	ANO1 activ -6.8
CC1CN(Cc2cc(=O)n3ccsc3n2)CC(C)O1 (stereo not given)	TAAR1 ag 40.1
Cc1cccc(NC(=O)CNC(=O)[C@H]2O[C@@H](n3ccc(N)nc3=O)[C@H](O)[C@@H]2O)c1C	none (no result: ANO1 activ, ANO1 block, CRFBP-R2 agonist, CRFR2-BP antag)
CC1CN(Cc2nnc(-c3ccccc3)o2)CC(C)O1 (stereo not given)	none
O=C1C2C3C=CC(C4CC34)C2C(=O)N1/N=C/c1ccc(-c2ccc(Cl)cc2[N+](=O)[O-])o1 (stereo not given)	TAAR1 antag 52.3
CCCNC(=O)/C(=C/c1cn(S(=O)(=O)N(C)C)c2ccccc12)NC(=O)c1ccc(OC)cc1	CRFBP-R2 agonist 78.2
COc1cc(/C=C(\C#N)c2nc3ccccc3s2)cc([N+](=O)[O-])c1O	ANO1 activ -16.2, CRFR2-BP antag 61.4 (no result: ANO1 block)
O=C(COC(=O)c1cc([N+](=O)[O-])ccc1N1CCOCC1)NCc1ccc(Cl)cc1Cl	none
O=C(CN1C(=O)NC2(CCOc3ccccc32)C1=O)c1ccc[nH]1 (stereo not given)	none
CC(C)c1ccc[n+](-c2nc([O-])sc2C=O)c1	none
CC(=O)Nc1ccc(NC(=O)COC(=O)COc2ccc3ccccc3c2)cc1	none (no result: ANO1 block)
